Tests used:
Canis familiaris = species: Canis familiaris; test: In vitro metabolic turnover (% parent lost) after exposure to dog hepatic microsomes (hepatic first pass metabolism); type: functional; settings: Canis lupus familiaris, Liver
Summary of the method: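 Dog liver microsomes with an NADPH-regenerating system, shaken at 37 °C. Centrifuged, then parent compound quantified by reverse-phase HPLC with UV detection at 215 nm. Turnover (% parent lost) taken from the peak-area difference versus a control incubation lacking NADPH regeneration.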

[1] = Partition coefficient (logD); type: physicochemical; settings: octanol/water
Substance-P receptor = Substance-P receptor (Homo sapiens, UniProt P25103); test: Binding affinity to Tachykinin receptor 1 stably expressed in chinese hamster ovary (CHO) cells; type: cell-based
Summary of the method: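 Membranes from CHO cells stably expressing human NK1 receptor, grown in DMEM/F12 with 10% FCS and 4 mM glutamine. Incubated 40 min at 22 °C with 0.7–1.0 nM [3H]substance P (final) in HEPES 50 mM/3 mM MnCl2, pH 7.4, 3 µg protein.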

Mustela putorius furo [2] = test: Compound was evaluated in vivo for its antiemetic activity in ferret, which was administered subcutaneously 90 minutes before (90 ptt) induction of emesis; type: functional
Summary of the method: (§1)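 Adult male ferrets (1.0–1.7 kg), whole-body X-irradiation at 2 Gy over about 5 min. Antagonist given sc 90 min before irradiation or immediately after it. Retches and vomits counted. ID90 is the lowest dose giving ≥90% inhibition of emesis versus untreated irradiated controls; n per group reported.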

Mustela putorius furo [3] = test: Compound was evaluated in vivo for its antiemetic activity in ferret, which was administered subcutaneously immediately after (0 ptt) induction of emesis; type: functional; summary of the method: as §1
[4] = Lipophilicity; type: physicochemical; settings: octanol/water
[5] = Oral bioavailability in dog; type: ADME, organism-based, Canis lupus familiaris; settings: in vivo
Summary of the method: (§2)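 Beagle dogs, iv then oral crossover at 2 mg/kg with wash-out between doses. Blood drawn predose and at 0.08–8 h; plasma prepared at about 5 °C. Parent compound measured by solid-phase extraction and reversed-phase HPLC-UV. Plasma clearance taken from iv dosing; oral bioavailability F calculated from both routes.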

[6] = Compound was evaluated in vivo for plasma clearance in dog after intravenous dose at 2 mg/Kg; type: ADME, organism-based, Canis lupus familiaris; settings: read-out: Clp; summary of the method: as §2
[7] = system: Substance-P receptor (Meriones unguiculatus); test: Compound was evaluated for its ex vivo binding affinity towards substance P receptor measured 15 minutes post administration to gerbil; settings: Gerbillinae
Mustela putorius furo [8] = test: Compound was evaluated in vivo for its antiemetic activity in ferret, which was administered subcutaneously 90 minutes before (90 ptt) induction of emesis;>80% inhibition observed; type: functional

Sequence of Substance-P receptor (P25103 whole entry): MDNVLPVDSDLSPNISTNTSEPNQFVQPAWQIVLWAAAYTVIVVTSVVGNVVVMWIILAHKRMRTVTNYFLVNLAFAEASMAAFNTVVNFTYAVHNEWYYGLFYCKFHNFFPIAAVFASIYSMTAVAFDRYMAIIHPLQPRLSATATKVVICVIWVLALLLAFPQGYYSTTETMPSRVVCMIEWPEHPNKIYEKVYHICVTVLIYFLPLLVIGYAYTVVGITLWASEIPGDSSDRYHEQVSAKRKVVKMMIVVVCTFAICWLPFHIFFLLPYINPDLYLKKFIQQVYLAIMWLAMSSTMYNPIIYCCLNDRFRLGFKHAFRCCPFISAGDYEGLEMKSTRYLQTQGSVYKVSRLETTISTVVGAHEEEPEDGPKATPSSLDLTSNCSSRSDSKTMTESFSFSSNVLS

| SMILES | Metabolic turnover (Canis familiaris) [%] | logD [1] | Ki (Substance-P receptor) [pM] | ID90 (Mustela putorius furo [2]) [mg/kg] | ID90 (Mustela putorius furo [3]) [mg/kg] | logD [4] | bioavailability [5] [%] | clearance [6] [mL/min/kg] | ED50 [7] [mg/kg] | ID90 (Mustela putorius furo [8]) [mg/kg] |
| --- | --- | --- | --- | --- | --- | --- | --- | --- | --- | --- |
| COc1ccc(-n2ncnn2)cc1CN[C@H]1CCCN[C@H]1c1ccccc1 | 65 | 0.8 | 126 | >1 |  |  |  |  |  |  |
| COc1ccc(-n2cncn2)cc1CN[C@H]1CCCN[C@H]1c1ccccc1 | 55 |  | 158 | >3 | 3 | 1.2 |  |  |  |  |
| COc1ccc(Br)cc1CN[C@H]1CCCN[C@H]1c1ccccc1 | 60 |  | 50.1 |  |  | 2.5 |  |  |  |  |
| COc1ccc(-c2c(C)nn(C)c2C)cc1CN[C@H]1CCCN[C@H]1c1ccccc1 | 82 |  | 794 |  |  | 2.3 |  |  |  |  |
| COc1ccc(-c2nnn(C)n2)cc1CN[C@H]1CCCN[C@H]1c1ccccc1 | 63 |  | 2510 | >3 |  | 1.4 |  |  |  |  |
| COc1ccc(-c2nccn2C)cc1CN[C@H]1CCCN[C@H]1c1ccccc1 | 90 |  | 2000 | >3 |  | 1.2 |  |  |  |  |
| COc1ccc(-c2ccncc2)cc1CN[C@H]1CCCN[C@H]1c1ccccc1 | 98 |  | 63.1 |  | 0.3 | 2.2 |  |  |  |  |
| COc1ccc(-c2nnnn2C)cc1CN[C@H]1CCCN[C@H]1c1ccccc1 | 27 |  | 200 | >3 |  | 0.5 |  |  |  |  |
| COc1ccc(-n2cnnn2)cc1CN[C@H]1CCCN[C@H]1c1ccccc1 | 51 | 0.8 | 50.1 | 0.1 | 0.1 |  | 76 | 24 |  |  |
| COc1ccc(S(C)(=O)=O)cc1CN[C@H]1CCCN[C@H]1c1ccccc1 | 25 |  | 501 | >10 | >10 | 0.2 | 42 | 23 | > 0.3 |  |
| COc1ccc(-c2ccsc2)cc1CN[C@H]1CCCN[C@H]1c1ccccc1 | 92 |  | 31.6 |  | >3 | 3.1 |  |  |  |  |
| COc1ccc(-c2ccco2)cc1CN[C@H]1CCCN[C@H]1c1ccccc1 | 100 |  | 501 | >3 |  | 3 |  |  |  |  |
| COc1ccc(F)cc1CN[C@H]1CCCN[C@H]1c1ccccc1 |  |  | 158 |  | 3 | 1.8 |  |  |  |  |
| COc1ccc(-c2c(C)noc2C)cc1CN[C@H]1CCCN[C@H]1c1ccccc1 | 92 |  | 50.1 | 1 |  | 2.3 |  |  |  |  |
| COc1ccc(-c2cncnc2)cc1CN[C@H]1CCCN[C@H]1c1ccccc1 | 36 |  | 158 | >3 | 3 | 1.4 |  |  |  |  |
| COc1ccc(SC)cc1CN[C@H]1CCCN[C@H]1c1ccccc1 | 94 |  | 79.4 |  | 1 | 2 |  |  |  |  |
| COc1ccc(-c2nccs2)cc1CN[C@H]1CCCN[C@H]1c1ccccc1 | 61 |  | 794 |  | >3 | 2.3 |  |  |  |  |
| COc1ccc(-c2ccoc2)cc1CN[C@H]1CCCN[C@H]1c1ccccc1 | 85 |  | 63.1 | 0.3 | 0.3 | 2.5 | < 10 | 45 |  |  |
| COc1ccccc1CN[C@H]1CCCN[C@H]1c1ccccc1 [CP-99994] | 100 |  |  |  | 1 | 1.4 | < 10 | 94 |  | 1 |
